Source: ChEMBL document CHEMBL1139875, “Discovery of 4-aminobutyric acid derivatives possessing anticonvulsant and antinociceptive activities: a hybrid pharmacophore approach” (2007)
Active and inactive are the calls of the source. The calls are words filed in the database; no cut-off is given here.

Legend:
[1] = system: Rattus norvegicus; experiment: Effect on spontaneous pain in Sprague-Dawley rat CCI model assessed as duration of paw withdrawal at 100 mg/kg, ip after 0.5 hr; type: functional; details: route intraperitoneal
Procedure, shortened: (§1)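 CCI rats (n = 4) dosed 100 mg/kg i.p. (vehicle 30% v/v PEG 400 in water). After 10 min acclimatization in a cage 5 cm above ground, cumulative time the ipsilateral paw was held off the floor over 5 min recorded, excluding locomotion lifts. Mean ± SEM; ANOVA/Bonferroni versus predrug.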

[2] = system: Rattus norvegicus; experiment: Effect on spontaneous pain in Sprague-Dawley rat CCI model assessed as duration of paw withdrawal at 100 mg/kg, ip after 1 hr; type: functional; details: route intraperitoneal; procedure, shortened: as §1
[3] = system: Rattus norvegicus; experiment: Effect on spontaneous pain in Sprague-Dawley rat CCI model assessed as duration of paw withdrawal at 100 mg/kg, ip after 1.5 hrs; type: functional; details: route intraperitoneal
Procedure, shortened: (§2)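 Unilateral CCI of sciatic nerve (Bennett and Xie) in Sprague-Dawley rats under i.p. pentobarbital sodium (65 mg/kg). Spontaneous pain is scored over 5 min after 10 min acclimatization, as cumulative time the ipsilateral paw is held off the floor. Paw lifts from locomotion or repositioning are excluded. Drug is given at 100 mg/kg i.p. with 30% v/v PEG 400 vehicle. Mean ± SEM, n = 4, compared with predrug by ANOVA/Bonferroni.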

[4] = system: Rattus norvegicus; experiment: Effect on spontaneous pain in Sprague-Dawley rat CCI model assessed as duration of paw withdrawal at 100 mg/kg, ip after 2 hrs; type: functional; details: route intraperitoneal; procedure, shortened: as §2
[5] = system: Rattus norvegicus; experiment: Anti-cold allodynia effect in Sprague-Dawley rat SNL model assessed as duration of paw withdrawal 100 mg/kg, ip after 1.5 hrs; type: functional; details: route intraperitoneal
Procedure, shortened: (§3)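 Left L5 spinal nerve ligation under pentobarbital (65 mg/kg i.p.). Allodynic rats dosed i.p. 100 mg/kg, vehicle 30% v/v PEG 400 in water. Acetone (100-200 µL) misted onto midplantar affected paw after 10 min acclimatization; paw withdrawal duration, mean of three samples at least 3 min apart; n = 4 rats.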

[6] = system: Rattus norvegicus; experiment: Anti-cold allodynia effect in Sprague-Dawley rat SNL model assessed as duration of paw withdrawal 100 mg/kg, ip after 2 hrs; type: functional; details: route intraperitoneal; procedure, shortened: as §3
[7] = system: Rattus norvegicus; experiment: Effect on spontaneous pain in Sprague-Dawley rat CCI model assessed as duration of paw withdrawal at 100 mg/kg, ip after 2.5 hrs; type: functional; details: route intraperitoneal; procedure, shortened: as §2
[8] = system: Rattus norvegicus; experiment: Antihyperalgesic effects in Sprague-Dawley rat CCI model assessed as duration of paw withdrawal at 100 mg/kg, ip after 0.5 hr; type: functional; details: route intraperitoneal
[9] = system: Rattus norvegicus; experiment: Antihyperalgesic effects in Sprague-Dawley rat CCI model assessed as duration of paw withdrawal at 100 mg/kg, ip after 1 hr; type: functional; details: route intraperitoneal
[10] = system: Rattus norvegicus; experiment: Antihyperalgesic effects in Sprague-Dawley rat CCI model assessed as duration of paw withdrawal at 100 mg/kg, ip after 1.5 hrs; type: functional; details: route intraperitoneal
[11] = system: Rattus norvegicus; experiment: Antihyperalgesic effects in Sprague-Dawley rat CCI model assessed as duration of paw withdrawal at 100 mg/kg, ip after 2 hrs; type: functional; details: route intraperitoneal
[12] = system: Rattus norvegicus; experiment: Antihyperalgesic effects in Sprague-Dawley rat CCI model assessed as duration of paw withdrawal at 100 mg/kg, ip after 2.5 hrs; type: functional; details: route intraperitoneal
[13] = system: Rattus norvegicus; experiment: Effect on spontaneous pain in Sprague-Dawley rat SNL model assessed as duration of paw withdrawal at 100 mg/kg, ip after 1 hr; type: functional; details: route intraperitoneal
Procedure, shortened: (§4)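 Rats underwent left L5 spinal nerve ligation (Kim and Chung) under i.p. pentobarbital (65 mg/kg). Spontaneous pain is recorded for 5 min after 10 min acclimatization, as cumulative duration the ipsilateral paw is lifted, excluding locomotor lifts. Dosing is 100 mg/kg i.p. in 30% v/v PEG 400/water, with testing at 0.5–2.5 h. Four rats, mean ± SEM versus predrug, one-way ANOVA with Bonferroni.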

[14] = system: Rattus norvegicus; experiment: Effect on spontaneous pain in Sprague-Dawley rat SNL model assessed as duration of paw withdrawal at 100 mg/kg, ip after 1.5 hrs; type: functional; details: route intraperitoneal; procedure, shortened: as §4
[15] = system: Rattus norvegicus; experiment: Antihyperalgesic effects in Sprague-Dawley rat SNL model assessed as duration of paw withdrawal at 100 mg/kg, ip after 0.5 hr, ip; type: functional; details: route intraperitoneal
Procedure, shortened: (§5)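 L5 SNL rats (n = 4), dosed 100 mg/kg i.p. (vehicle 30% v/v PEG 400 in water). Pin-prick to midplantar ipsilateral left hindpaw; withdrawal duration, mean of three responses; ≥2 s defined abnormal. Mean ± SEM; one-way ANOVA with Bonferroni versus predrug.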

[16] = system: Rattus norvegicus; experiment: Antihyperalgesic effects in Sprague-Dawley rat SNL model assessed as duration of paw withdrawal at 100 mg/kg, ip after 1 hr, ip; type: functional; details: route intraperitoneal; procedure, shortened: as §5
[17] = system: Rattus norvegicus; experiment: Antihyperalgesic effects in Sprague-Dawley rat SNL model assessed as duration of paw withdrawal at 100 mg/kg, ip after 1.5 hrs, ip; type: functional; details: route intraperitoneal; procedure, shortened: as §5
[18] = system: Rattus norvegicus; experiment: Antihyperalgesic effects in Sprague-Dawley rat SNL model assessed as duration of paw withdrawal at 100 mg/kg, ip after 2.5 hrs, ip; type: functional; details: route intraperitoneal; procedure, shortened: as §5
[19] = organism: Rattus norvegicus; experiment: Anti-dynamic allodynic effect in Sprague-Dawley rat CCI model assessed as latency to paw withdrawal after 0.5 hr; type: functional
Procedure, shortened: (§6)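 Rats with sciatic nerve chronic constriction injury (pentobarbital 65 mg/kg i.p. anaesthesia), baseline and day 9 testing, then drug per randomization table. After 10 min acclimatization, affected plantar surface stroked mildly with a cotton-bud; paw lift recorded. n = 4; retested 0.5-2.5 h post-dose.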

[20] = organism: Rattus norvegicus; experiment: Anti-dynamic allodynic effect in Sprague-Dawley rat CCI model assessed as latency to paw withdrawal after 1 hr; type: functional; procedure, shortened: as §6
[21] = organism: Rattus norvegicus; experiment: Anti-dynamic allodynic effect in Sprague-Dawley rat CCI model assessed as latency to paw withdrawal after 1.5 hr; type: functional; procedure, shortened: as §6
[22] = organism: Rattus norvegicus; experiment: Anti-dynamic allodynic effect in Sprague-Dawley rat CCI model assessed as latency to paw withdrawal after 2 hr; type: functional; procedure, shortened: as §6
[23] = organism: Rattus norvegicus; experiment: Anti-dynamic allodynic effect in Sprague-Dawley rat CCI model assessed as latency to paw withdrawal after 2.5 hr; type: functional; procedure, shortened: as §6
[24] = system: Rattus norvegicus; experiment: Anti-cold allodynia effect in Sprague-Dawley rat CCI model assessed as duration of paw withdrawal 100 mg/kg, ip after 1.5 hr; type: functional; details: route intraperitoneal
Procedure, shortened: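 CCI by sciatic nerve ligation under pentobarbital (65 mg/kg i.p.). Rats tested at baseline and 9 days post-surgery; those with allodynia dosed i.p. 100 mg/kg, vehicle 30% v/v PEG 400 in water. Acetone (100-200 µL) misted on midplantar affected paw; withdrawal duration recorded, three samples averaged, at least 3 min apart; n = 4.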

[25] = system: Mus musculus; experiment: Anticonvulsant activity in Swiss Albino mouse at 300 mg/kg, ip after 4 hrs by MES test; type: functional, organism-based; parameters: dose 300 mg/kg
Procedure, shortened: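 Mice (Swiss, 20-25 g) given i.p. doses of 30, 100 and 300 mg/kg under ADD program protocols, three per group, examined at 0.5 and 4 h in MES, scPTZ, scSTY or scPIC seizure tests. Value is the minimum dose protecting half or more of the mice.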

[26] = system: Mus musculus; experiment: Analgesic activity in Swiss Albino mouse assessed as inhibition of acetic acid-induced writhing responses at 100 mg/kg, ip; type: functional; details: route intraperitoneal
Procedure, shortened: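 Mice in groups of six dosed i.p. at 100 mg/kg, controls receiving 30% v/v PEG 400 in water. Writhing induced by i.p. 0.1 mL of 3% v/v acetic acid 1 h after drug. Writhes (abdominal stretch with at least one hind limb extended) counted over 30 min; % inhibition calculated. Mean ± SEM, Student's t test.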

SMILES | Activity [1] | Activity [2] | Activity [3] | Activity [4] | Activity [5] | Activity [6] | Activity [7] | Activity [8] | Activity [9] | Activity [10] | Activity [11] | Activity [12] | Activity [15] | Activity [16] | Activity [17] | Activity [18] | Activity [19] | Activity [20] | Activity [21] | Activity [22] | further results
NC(=O)N1c2ccccc2C=Cc2ccccc21 [CARBAMAZEPINE] | 24.6 s | 17.8 s | 32.8 s | 67.4 s | 7.9 s | 19.4 s | 76.9 s | 13.3 s | 15.7 s | 22.9 s | 21.7 s | 24 s | 11.1 s | 5.2 s | 6.6 s | 5.8 s | 2.7 s | 3.7 s | 4.9 s | 3.4 s | Activity [13]: 7.9 s; Activity [14]: 22.3 s; Activity [23]: 3.8 s; Activity [24]: 28.9 s
O=C(O)CCCNC(=O)N/N=C1\C(=O)Nc2ccccc21 | 38.6 s | 34.9 s | 21.6 s | 20.6 s | 22.6 s | 17.1 s | 20.2 s | 10.8 s | 4.9 s | 8.8 s | 5 s | 27.8 s | 4.7 s | 9.6 s | 45.7 s | 18.7 s | 14.5 s | 12.4 s | 15.5 s | 8.4 s | Activity [25]: Active; inhibition in vivo at 100 mg/kg [26]: 74%; Activity [13]: 0.9 s; Activity [14]: 0.9 s; Activity [23]: 0.8 s
O=C(O)CCCNC(=O)N/N=C/c1ccccc1O | 10.5 s | 19.3 s | 23.7 s | 11.2 s | 26 s | 25.4 s | 7.3 s | 7.5 s | 7.7 s | 4.4 s | 4.1 s | 7.3 s | 17.6 s | 17.3 s | 10.6 s | 17.3 s | 13.6 s | 13.5 s | 11.1 s | 14.6 s | Activity [25]: inactive; inhibition in vivo at 100 mg/kg [26]: 89%; Activity [23]: 13.1 s; Activity [24]: 11.2 s
